Data set [1] has as its target Cholinesterase (Equus caballus, UniProt P81908). In words: Inhibition of horse serum BuChE by modified Ellman's method. On the technique in general: In Ellman's method for cholinesterases, released thiocholine reacts with DTNB.
For data set [2], the target named is Acetylcholinesterase (Electrophorus electricus, UniProt O42275). In words: Inhibition of electric eel AChE by modified Ellman's method. Put shortly:
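Ellman-based assay. IC50 is the concentration giving 50% loss of AChE activity, reported as mean ± SEM from n = 3-6 experiments.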

Data set [3] in a line: Inhibition of fibril formation of amyloid beta (1-40) catalytic domain containing HHQKLVFFAED sequence by thioflavin T assay.
Data set [4] is described as follows: Induction of fibril destruction of amyloid beta (1-40) catalytic domain containing HHQKLVFFAED sequence by modified thioflavin T assay.
Data set [5] can be described thus: Octanol-water partition coefficient, log P at pH 7.4 by RP-HPLC. In kind it is physicochemical. In a few lines: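 Reversed-phase HPLC on an endcapped RP18 column (5 µm). Eluent methanol/phosphate buffer pH 7.4 (70/30) with 0.02% N,N-dimethylhexylamine, 1.0 ml flow. Analytes at 4 µg/ml in methanol, run in duplicate. Capacity factors converted to log P through a calibration against 2-phenylethanol, benzene, dimethylaniline, toluene, biphenyl and anthracene.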

The nature of data set [6]: Dissociation constant, pKa at pH 7.4. Format: physicochemical. Put shortly:
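Potentiometric titration: compound dissolved in 0.15 M KCl for constant ionic strength, with 30% dioxane or 80% methanol as co-solvent modifier. pH brought to 1.8 with 0.5 M HCl, then titrated with 0.5 M KOH. Dissociation constants determined at several modifier levels and pKa obtained by extrapolation of the calibration line. Electrode calibrated by blank titrations of 0.15 M KCl.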

A short description of data set [7]: Inhibition of amyloid beta (1-40) fibril formation by thioflavin T formation assay. In a few lines: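 HFIP-pretreated Aβ film taken up in DMSO as a 2 mM stock, stored at -20 °C for at most three days. Diluted to 100 µM final peptide in 25 mM NaH2PO4, 120 mM NaCl, 3 µM thioflavin T, 0.02% NaN3, pH 7.4. Inhibitors at 0.005–0.5 mM. Incubated at 37 °C. Fluorescence read at excitation 450 nm, emission 482 nm.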

A short description of data set [8]: Partition coefficient, log P at pH 7 by shake flask method. Format: physicochemical. The note with it: octanol/water. Put shortly:
(§1)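 Shake flask with octanol and phosphate buffer at the stated pH, each phase pre-saturated with the other overnight. Compound at 10^-5 mol/l in buffer-saturated octanol, absorbance (A0) read between 314 and 360 nm. Equal volumes shaken 4 h at 37 °C, left overnight, then centrifuged. Aqueous-layer absorbance (A1) read; log P = log((A0−A1)/A1).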

Data set [9] can be described thus: Partition coefficient, log P at pH 5 by shake flask method. In kind it is physicochemical. Particulars: octanol/water. In a few lines:
as §1

Data set [10] can be described thus: Partition coefficient, log P at pH 7.4 by shake flask method. In kind it is physicochemical. Particulars: octanol/water. In a few lines: as §1
The nature of data set [11]: Partition coefficient, log P at pH 6 by shake flask method. The note with it: octanol/water. Format: physicochemical. In a few lines:
as §1

Data set [12] is described as follows: Inhibition of fibril formation of amyloid beta (1-40) catalytic domain containing HHQKLVFFAED sequence at 0.5 mM by thioflavin T assay.

Activity calls are given as the source filed them. The rule behind the calls is not given here.

Sequence of Cholinesterase (P81908 whole entry): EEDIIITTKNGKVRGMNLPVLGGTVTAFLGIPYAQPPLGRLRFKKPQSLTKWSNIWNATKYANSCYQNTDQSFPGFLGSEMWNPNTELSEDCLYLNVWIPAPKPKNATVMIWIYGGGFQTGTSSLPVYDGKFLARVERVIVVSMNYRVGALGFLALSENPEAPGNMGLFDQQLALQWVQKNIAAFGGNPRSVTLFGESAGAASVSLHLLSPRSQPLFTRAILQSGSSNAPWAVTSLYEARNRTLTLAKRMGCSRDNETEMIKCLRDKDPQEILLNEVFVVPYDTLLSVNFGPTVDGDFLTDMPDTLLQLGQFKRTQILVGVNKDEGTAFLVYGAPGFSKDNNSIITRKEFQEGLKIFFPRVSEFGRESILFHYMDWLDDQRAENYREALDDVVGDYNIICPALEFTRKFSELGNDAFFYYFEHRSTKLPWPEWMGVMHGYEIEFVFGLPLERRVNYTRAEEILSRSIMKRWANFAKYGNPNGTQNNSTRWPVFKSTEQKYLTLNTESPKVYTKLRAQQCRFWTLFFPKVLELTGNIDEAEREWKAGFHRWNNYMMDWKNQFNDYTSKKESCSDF
Sequence of Acetylcholinesterase (O42275 whole entry): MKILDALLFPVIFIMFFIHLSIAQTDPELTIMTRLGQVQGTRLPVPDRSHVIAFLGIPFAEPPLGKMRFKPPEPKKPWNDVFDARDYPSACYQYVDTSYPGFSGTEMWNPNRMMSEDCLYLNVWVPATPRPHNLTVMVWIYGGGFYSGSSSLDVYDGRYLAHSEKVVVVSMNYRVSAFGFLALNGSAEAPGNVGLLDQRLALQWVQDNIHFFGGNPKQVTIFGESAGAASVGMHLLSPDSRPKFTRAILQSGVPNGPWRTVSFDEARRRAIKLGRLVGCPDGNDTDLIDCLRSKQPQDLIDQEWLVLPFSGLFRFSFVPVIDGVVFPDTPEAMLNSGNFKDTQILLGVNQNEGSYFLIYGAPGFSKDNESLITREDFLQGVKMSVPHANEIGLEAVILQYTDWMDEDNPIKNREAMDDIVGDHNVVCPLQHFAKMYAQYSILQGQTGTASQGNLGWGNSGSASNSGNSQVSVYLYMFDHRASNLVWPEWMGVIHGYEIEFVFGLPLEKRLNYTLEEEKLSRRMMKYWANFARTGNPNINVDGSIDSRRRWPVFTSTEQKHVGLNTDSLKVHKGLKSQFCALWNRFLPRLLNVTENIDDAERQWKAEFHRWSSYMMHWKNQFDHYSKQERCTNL

Broadly, the IC50 is the point on the concentration scale where inhibition reaches its midpoint. For orientation: inhibition means the drop in the measured response relative to a control, in per cent. By logP is commonly meant the decadic logarithm of the partition coefficient of the neutral form, usually between octanol and water. Low values mean a more hydrophilic compound, high ones a more lipophilic compound. For `Clc1cccc(Cl)c1/C=N/N=c1ccn(CCc2ccccc2)cc1`, the IC50 in data set [1] stood at 9 µM; in [2], 56.7 µM. Also, the inhibition entry in data set [3] was “Dose-dependent effect”. Also, the Activity result in [4] was “Dose-dependent effect”. This compound yielded a logP in data set [5] of 3.9.

As for `Clc1cccc(Cl)c1/C=N/N=c1ccn(Cc2ccccc2)cc1`, the IC50 was found to be 8 µM in [1] and 17.4 µM in data set [2]. The Activity result in [4] was “Dose-dependent effect”. The compound further displayed a logP in data set [5] of 3.5.

One may read the pKa as the pH at which an ionisable group is half protonated. A high value points to a group that holds its proton tightly. `Clc1cccc(Cl)c1CO/N=C/C1CCN(CCCc2ccccc2)CC1`: the pKa in data set [6] came to 7.1. In [2], this compound registered a concentration for half-maximal inhibition (IC50) of 19.1 µM. This compound showed a log partition coefficient (logP) in data set [5] of 3.6.

For `Clc1cccc(Cl)c1CON=C1CCN(CCCc2ccccc2)CC1`, the IC50 is over 100 µM in [1] and 12 µM in data set [2]. In data set [6], this compound had a pKa of 5.7. The compound further displayed a logP in [5] of 4.3.

Consider `Nc1ccc(O)cc1` [4-AMINOPHENOL], for which the IC50 in data set [7] was 90 µM; in data set [3], 83 µM.

In general, logD refers to lipophilicity at a set pH, counting ionised and neutral species. As to `Clc1cccc(Cl)c1/C=N/N=c1ccn(CCCc2ccccc2)cc1`, the inhibition result in [7] was “Active”. For the same compound, the log distribution coefficient (logD) in data set [8] turned out to be 1.3; in data set [9] it was 0.7; in [10], 3.2; in data set [11], 0.9. The IC50 in [1] worked out at 10 µM; in data set [2], 5.66 µM. Further, the pKa in [6] amounted to 8.7. The inhibition entry in data set [3] was “Dose-dependent effect”. Also, in data set [4], the Activity result is “Dose-dependent effect”. The logP in data set [5] is listed as 3.7.

On to `Clc1cccc(Cl)c1CO/N=C/c1cc[n+](CCCc2ccccc2)cc1`, for which the inhibition result in data set [7] and in [3] was “Active” in each case. Besides, the 50% inhibitory concentration (IC50) in [1] was found to be 2.78 µM; in [2], 0.18 µM.

Regarding `Clc1cccc(Cl)c1/C=N/N=c1ccn(Cc2c(Cl)cccc2Cl)cc1`, in data set [7], the inhibition entry is “Active”. Also, the pH-dependent lipophilicity (logD) in data set [8] was determined as 2.2; in data set [9], 0.8; in [10], 3.4; in [11], 1.5. 6.4 µM corresponded to half-maximal inhibition in data set [2] (IC50). For the same compound, the Activity result in data set [4] was “Dose-dependent effect”. In addition, the logP in [5] amounted to 4.

As for `Cn1ccc(=N/N=C/c2c(Cl)cccc2Cl)cc1`, in data set [12], the inhibition was determined as 60%. Further, the half-maximal inhibitory concentration (IC50) stood at 11 µM in data set [1] and 739 µM in data set [2]. In addition, in data set [4], the result was inactive. The same compound displayed a logP in data set [5] of 3.4.

For the compound `Clc1cccc(Cl)c1CO/N=C/c1cc[n+](CCC[n+]2ccc(/C=N/OCc3c(Cl)cccc3Cl)cc2)cc1.[Br-].[Br-]`, the inhibition entry in [7] and in [3] was “Active” in each case. For the same compound, the half-maximal inhibitory concentration (IC50) in data set [1] was 1.83 µM; in data set [2], 0.34 µM. In data set [5], the logP is on record as 0.65.

The record behind these values is ChEMBL document CHEMBL1157580, “Interaction of (benzylidene-hydrazono)-1,4-dihydropyridines with beta-amyloid, acetylcholine, and butyrylcholine esterases” (Bioorg Med Chem, 2010).
